# Shown are actives, neighbours in structure and some others; about 2.2% of the full set was active somewhere.
# GRK2 aptamer HTS: compounds blocking aptamer binding on GRK2 – biochemical, human GRK2, bead flow cytometry, HTS, primary screen | Beta-adrenergic receptor kinase 1 (Homo sapiens), P25098 | hit rate 0.59% among 330,000 | FAM-aptamer displacement from GRK2 | inhibition of aptamer binding, % at 10 µM;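 active = inhibition of aptamer binding above 40%, roughly 3 SD of noise, on plates passing a quality check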;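 note: median bead fluorescence of bound FAM aptamer so fluorescent compounds give negative values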
# DNMT1 block: human DNMT1 methyltransferase inhibitors, primary screen, biochemical, molecular beacon, fluorescence, HinP1I cleavage, uHTS. inhibition (reported as % activation of signal), % at 10 µM. DNA (cytosine-5)-methyltransferase 1 (Homo sapiens), P26358. hit rate 0.83% among 360,000. AID 588458, 2011; in the data active = inhibition above about 50%
# Scp-1 inhibitor: Scp-1 phosphatase inhibitors, primary screen, biochemical, colorimetric, uHTS | Recombinant Scp1, phosphopeptide, malachite green phosphate absorbance | hit rate 0.88% among 340,000 | Carboxy-terminal domain RNA polymerase II polypeptide A small phosphatase 1 (Homo … | AID 493091, 2011 | inhibition, % at 20 µM;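 active = inhibition above about 50% at 20 µM, limit read from the data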;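 note: plate controls were DMSO wells with enzyme for no effect and wells lacking enzyme for full effect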
# Target sequence (Q9GZU7 76-261 limits assumed): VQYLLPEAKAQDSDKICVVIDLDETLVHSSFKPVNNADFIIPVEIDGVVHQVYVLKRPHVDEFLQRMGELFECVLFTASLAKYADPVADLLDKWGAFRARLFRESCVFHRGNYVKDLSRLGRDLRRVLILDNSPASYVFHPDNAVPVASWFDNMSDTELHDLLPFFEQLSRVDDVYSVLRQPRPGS
#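 System: SCP-1 catalytic domain; Reagent: Phospho 17-mer peptide substrate; Doses: one concentration, 20 µM, with 1.0% DMSO; Incubation: 45 min room-temperature reaction, 5 min colour, 30 min stabiliser; Signal: Phosphate-binding colour reagent, absorbance read at 630 nm.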
# LMPTP block: LMPTP phosphatase inhibitors, primary screen, biochemical, fluorescence intensity, uHTS. Low molecular weight phosphotyrosine protein phosphatase (Homo sapiens), P24666. recombinant LMPTP-A, OMFP fluorogenic substrate. inhibition, % at 20 µM. hit rate 0.22% among 360,000. AID 651560, 2012;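 active = compounds that cut the enzyme signal by at least half of the control window in the single-dose screen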;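 note: plate controls were DMSO wells with enzyme plus substrate for no effect and substrate without enzyme for full effect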
# Target sequence (P24666 whole entry, looked up): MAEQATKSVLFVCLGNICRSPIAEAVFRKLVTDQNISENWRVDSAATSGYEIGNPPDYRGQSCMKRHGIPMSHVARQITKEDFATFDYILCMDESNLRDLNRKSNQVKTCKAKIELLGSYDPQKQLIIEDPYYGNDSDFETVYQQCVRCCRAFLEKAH
#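 Test system – LMPTP-A enzyme · Amount – LMPTP-A at 0.625 nM final in the reaction · Buffer or medium – Bis-Tris pH 6.0, DTT, detergent · Reagent – OMFP 400 µM · Doses – single 20 µM dose · Schedule – reaction 50 min, room temperature, dark · Detection – fluorescence intensity of OMFP turnover product · Evaluation – percent inhibition versus substrate-only and uninhibited controls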
# STEP inh: STEP phosphatase inhibitors, primary screen, biochemical, fluorescence intensity, uHTS; hit rate 0.25% among 360,000; recombinant STEP, OMFP fluorogenic substrate; inhibition, % at 20 µM; Tyrosine-protein phosphatase non-receptor type 5 (Homo sapiens), P54829;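 active = inhibition at 20 µM, scaled per plate between control wells, above about 37%, limit read from the data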;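 note: 0% = DMSO with enzyme and substrate and 100% = substrate only without enzyme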
#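 Assay system: isolated STEP enzyme / Timing: 20 min at room temperature, dark / Doses: 20 µM, 1% DMSO / Technique: fluorescence intensity, excitation 480 nm, emission 540 nm / Reagent: fluorogenic phosphatase substrate OMFP at 25 µM final / Measure: percent inhibition scaled to no-enzyme and uninhibited-enzyme controls, plate-pattern corrected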
# SUMO1-SIM PPI: modulators of SUMO1 protein-protein interactions, primary screen, biochemical, uHTS; Small ubiquitin-related modifier 1 (Homo sapiens), P63165; SUMO1 binding to a labelled peptide, TR-FRET, 1 h; inhibition, % at 20 µM; hit rate 0.33% among 360,000; AID 602429, 2012; in the data active = inhibition above about 37%
# Target sequence (P63165 whole entry, looked up): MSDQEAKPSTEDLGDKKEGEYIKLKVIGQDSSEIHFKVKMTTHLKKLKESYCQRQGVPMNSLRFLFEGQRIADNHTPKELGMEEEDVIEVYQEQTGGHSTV
# GRK2 inh confirm: GRK2 aptamer-displacing inhibitors, retest, confirmation, biochemical, cherry pick 1, bead flow cytometry; shares compounds with GRK2 aptamer HTS; bead-bound GRK2, FAM-aptamer displacement; aptamer displacement, % at 10 µM; hit rate 4% among 2,000;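 active = aptamer displacement above 40%, near three times the noise of non-fluorescent compounds, on plates passing quality checks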;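 note: negative values mostly reflect intrinsic compound fluorescence rather than true enhancement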
# Aptamer quench SP: counter-screen for GRK2 aptamer inhibitors: fluorescent aptamer quenchers | shares compounds with GRK2 aptamer HTS | fluorescence response (% of DMSO), % at 10 µM | Carboxyfluorescein RNA aptamer on beads, flow cytometry quenching; hits give low values | 2,000 tested, under 10 active;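 active = compounds that quench the bead-bound fluorescent RNA probe, cutting fluorescence to under half of the solvent control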;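 note: counterscreen run without GRK2 so only probe quenching by compound is measured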
# GRK2 CP2: GRK2 aptamer-displacing inhibitors, hit retest, confirmation, biochemical, cherry pick 2, bead flow cytometry | shares compounds with GRK2 aptamer HTS | inhibition of aptamer binding, % at 10 µM | bead-bound GRK2, FAM-aptamer displacement | 360 tested, under 10 active;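 active = inhibition of aptamer binding above 40%, about triple the noise seen with nonglowing compounds, on plates passing quality control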;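 note: negative values mostly come from compounds that fluoresce themselves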
# FAM quench SP: counter-screen for GRK2 binding hits: quenchers of fluorescent RNA aptamer; shares compounds with GRK2 aptamer HTS; carboxyfluorescein RNA aptamer beads, flow cytometry quenching; hits give low values; fluorescence response vs DMSO, % at 10 µM; 360 tested, under 10 active; AID 588494;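 active = response vs DMSO under 50%, meaning signal dropped by over half, treated as fluorescence quencher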;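 note: labelled aptamer on streptavidin beads without GRK2 as a quench counter-screen; 100% = bead fluorescence of DMSO wells and lower means quenching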
# * marks the source's active call; other numbers are inactive results; · = no result given.
SMILES,GRK2 aptamer HTS,DNMT1 block,Scp-1 inhibitor,LMPTP block,STEP inh,SUMO1-SIM PPI,GRK2 inh confirm,Aptamer quench SP,others
Cc1ccc(C(=O)O)cc1N1CCCC1=O,61.0*,7.4,4.3,0.1,-2.0,0.0,0.3,96.4,
CCCc1nc2cc(C)c(Br)c(C)n2c1Cc1ccc(OC)cc1C,·,·,·,3.0,·,0.5,·,·,
CCCOc1ccccc1N1C(=O)CC(N(O)c2ccccc2)C1=O (stereo unspecified),49.0*,2.1,-2.7,-0.2,2.7,-4.2,1.3,124.5,
Cc1ccc(-c2csc(N(CCCN3CCOCC3)C(=O)c3ccco3)n2)cc1,1.0,-12.5,0.5,-0.8,-3.8,0.8,-3.0,101.7,
CC1(C)C2CC[C@]3(C)C(CC=C4[C@@H]5C[C@@](C)(CO)[C@@H](O)C[C@]5(C(=O)O)CC[C@]43C)[C@@]2(C)CC[C@@H]1O (stereo partly specified),4.0,-1.6,9.5,1.4,-1.2,0.5,·,·,
COc1ccc(CCNC(=O)Nc2nc(CN)cs2)cc1OC,·,-1.5,·,-2.4,1.6,-2.5,·,·,
C[C@@H]1CCCCO[C@H](CN(C)S(=O)(=O)c2ccccc2)[C@@H](C)CN([C@H](C)CO)C(=O)c2cc(NC(=O)Cc3ccccc3)ccc2O1,·,-1.5,·,-1.0,-2.2,3.0,·,·,
O=C(O)c1cccc(NC(=S)NC(=O)c2ccc(-c3ccc(Cl)cc3)o2)c1,0.0,-0.3,14.7,0.7,3.2,-2.9,·,·,
O=C(CN1C(=O)C2CC=CCC2C1=O)Nc1ccccc1N1CCCC1 (stereo unspecified),0.0,1.0,-2.0,0.1,-0.1,1.8,·,·,
CC(C)=NN1C(c2nonc2N)=NOC1(C)C,39.0,4.5,-3.8,0.3,0.2,-5.7,-4.1,104.3,
O=C1[C@H]2[C@@H](c3ccccc3)N[C@]3(CCCN(Cc4ccc(Br)cc4)C3=O)[C@H]2C(=O)N1Cc1ccccc1,·,12.2,·,0.8,1.2,4.4,·,·,
CC(C)(C)C(c1nc2ccccc2[nH]1)n1c(-c2cc(Cl)cc(Cl)c2)nc2ccccc21 (stereo unspecified),·,·,·,23.2,·,2.1,·,·,
CCNC(=O)C1(C)CCCN(C(=O)c2ccc3c(c2)C(C)(C)CCC3(C)C)C1 (stereo unspecified),·,-0.1,·,-0.8,1.9,-5.4,·,·,
COc1cc(NS(=O)(=O)c2ccc3c(c2)C(C)(C)C(=O)N3C)cc(OC)c1,44.0*,13.2,37.3,5.1,3.6,6.1,4.2,98.9,
O=C(NCCc1ccccc1)c1cc(S(=O)(=O)N2CCCCC2)c[nH]1,·,4.6,·,-0.7,-7.6,5.6,·,·,
CCc1c(C(=O)NC(C)C2CCCO2)csc1C (stereo unspecified),0.0,1.5,0.1,-1.0,-2.8,-0.6,·,·,
CCN1C(=O)[C@H]2[C@@H](c3ccc(-c4ccccc4)cc3)N3CCCC[C@@]3(C(=O)OC)[C@H]2C1=O,5.0,-7.5,-7.7,1.6,-2.9,2.1,·,·,
COc1ccc(/C=C/C(=O)OCc2cc(=O)n3c(n2)sc2ccccc23)cc1,0.0,6.1,-2.5,3.2,3.3,-5.4,·,·,
Cc1cc(C)n(CC(=O)c2ccc(Br)cc2)c(=O)c1C#N,71.0*,2.3,-6.5,-2.1,-3.7,-0.7,-6.8,102.1,
COc1ccc([C@H]2CC(=O)C[C@@H](CCn3cc(C(C)C)nn3)O2)cc1,·,·,·,-1.2,·,1.5,·,·,
CN(C)c1ccc(CC(=O)N2CCCCC2c2cc(C(=O)Nc3cccc4c3CCCC4)no2)cc1 (stereo unspecified),·,-6.4,·,2.8,5.1,5.0,·,·,
CCC(=O)N1c2ccc(S(=O)(=O)CCC(=O)Nc3ccc(OC)cc3OC)cc2CC1C (stereo unspecified),5.0,-2.4,-11.3,-1.6,3.7,7.1,·,·,GRK2 CP2=-29.2;FAM quench SP=102.0
CC(C)(C)OC(=O)NCc1ccc(CNC(=O)c2[nH]cnc2C(=O)Nc2ccccc2F)cc1,·,-8.3,·,2.8,-2.7,-1.3,·,·,
COC(=O)c1ccc(C(=O)N2CCCCCC2(C)C(=O)NC(C)C)cc1 (stereo unspecified),·,3.3,·,0.0,1.8,-1.0,·,·,
COc1ccc(NC(=O)CSc2nc3c([nH]c4ccccc43)c(=O)n2C)c(OC)c1,97.0*,4.8,-0.7,2.3,0.7,-0.7,·,·,GRK2 CP2=-0.5;FAM quench SP=96.0
SMILES,GRK2 aptamer HTS,DNMT1 block,Scp-1 inhibitor,LMPTP block,STEP inh,SUMO1-SIM PPI,GRK2 inh confirm,Aptamer quench SP,others
CC(C)(C)C1CCc2c(C(=O)NNC(=O)CCCC(=O)O)csc2C1 (stereo unspecified),97.0*,4.8,-2.0,-2.0,-0.3,-1.1,-4.8,100.4,
CC(=O)N1c2ccc(S(=O)(=O)NCCC(=O)NCCc3cccc(C)c3)cc2CC1C (stereo unspecified),77.0*,-0.8,-6.2,-1.0,-1.5,3.4,-3.9,98.9,
O=C(c1ccc(-c2ccccc2)c(F)c1)C1CCCN(CCCn2cccn2)C1 (stereo unspecified),0.0,0.4,-13.9,-0.1,2.0,-0.1,-4.6,99.9,
CC(=O)Nc1ccc(N2CCN(c3ccc(F)cc3)CC2)cc1,11.0,-1.1,-7.3,0.4,0.5,5.3,-0.7,102.8,
Cc1cc(C(F)(F)F)nc(SCC(=O)NC2CC3CCC2C3)n1 (stereo unspecified),53.0*,-0.7,-0.6,-2.2,-2.0,-5.0,-2.3,97.5,
COC(=O)c1ccsc1NC(=O)CCS(=O)(=O)c1ccc(Cl)cc1,1.0,-4.9,1.0,0.1,2.3,-2.8,·,·,GRK2 CP2=-38.0;FAM quench SP=101.0
Cc1c(NC(=O)/C(C#N)=C/c2ccc(-c3ccccc3Cl)o2)c(=O)n(-c2ccccc2)n1C,0.0,9.8,8.4,-0.1,-1.2,-5.3,·,·,
CCN(CC(=O)NC1CCS(=O)(=O)C1)C(=O)c1cc(OC)c(OC)c(OC)c1 (stereo unspecified),60.0*,1.3,-5.0,-1.2,-2.1,0.1,-1.1,94.6,
